CHO parental Ca: signal in parental CHO cells, OX1R antagonist counter-screen | 0.63% of 330,000 active | inhibition, % at 5.6 µM | parental CHO-K1, ATP-induced calcium, Fluo-8 fluorescence;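 active = inhibition above that plate's mean sample inhibition plus 3 SD, cut at about 26% in these data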
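Material: Parental CHO cells | Reagent: ATP | Compound dosing: Single nominal dose of 5.6 µM per compound | Detection: Intracellular calcium via Fluo-8 no-wash fluorescent dye | Read-out: % inhibition of ATP-induced calcium mobilization | Benchmarks: Low control ATP plus DMSO, high control DMSO only | Replicates: Singlicate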
OX1R antag-1: antagonists of human orexin 1 receptor | O43613 | CHO/OX1R cells, Fluo-8 calcium fluorescence, orexin A | inhibition, % at 5 µM | 0.43% of 330,000 active | AID 434989;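 active = inhibition above its plate's threshold, mean inhibition of all tested compounds on the plate plus 3 SD, cut at about 37% in these data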
OXTR potentiator: potentiates the human oxytocin receptor response; activation, % at 3 µM; CHO-OTR cells, Fluo-8 calcium fluorescence, potentiator mode; 0% = oxytocin EC15, 100% = EC100; 0.061% of 320,000 active; P30559;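 active = activation above that plate's cutoff, the mean activation of tested compounds plus 3 SD, cut at about 6.6% in these data, passing the limit was not always enough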
Target sequence (P30559 whole entry, looked up): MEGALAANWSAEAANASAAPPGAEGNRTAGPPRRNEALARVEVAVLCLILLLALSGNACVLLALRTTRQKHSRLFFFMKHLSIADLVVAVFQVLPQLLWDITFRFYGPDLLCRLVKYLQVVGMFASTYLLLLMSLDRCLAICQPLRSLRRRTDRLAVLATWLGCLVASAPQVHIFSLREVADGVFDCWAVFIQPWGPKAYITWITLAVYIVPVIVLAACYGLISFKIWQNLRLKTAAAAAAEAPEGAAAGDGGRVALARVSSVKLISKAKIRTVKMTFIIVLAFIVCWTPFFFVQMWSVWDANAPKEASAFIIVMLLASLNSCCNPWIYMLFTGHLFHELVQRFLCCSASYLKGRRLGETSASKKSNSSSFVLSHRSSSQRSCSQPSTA
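test system = CHO-OTR cells, human receptor | compound = single-point 3.0 µM | schedule = 6 min compound pre-incubation at room temperature, 100 s kinetic read | signal = Fluo-8 no-wash calcium dye fluorescence, excitation 470-495 nm, emission 515-575 nm | repeats = single well per compound, singlicate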
OXTR agonist: human OXTR agonism. 0.32% of 320,000 active. AID 2435. activation, % at 3 µM. CHO-OTR cells, Fluo-8 calcium fluorescence; normalized: DMSO 0%, oxytocin 100%;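 active = activation above the mean of all tested compounds plus 3 SD, cutoff set per screening run, cut at about 20% in these data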;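 also: peak over basal fluorescence ratio from a 100 s FLIPR kinetic read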
OX1R antag-2: OX1R (human) antagonism; inhibition, % at 6.6 µM; O43613; OX1R-expressing cells, FRET antagonist read-out; 1.8% of 330,000 active; AID 485270; in the data active = inhibition mostly above about 38%, no sharp cut-off; inactive = mostly below about 40%
V1R ag counter: V1a receptor agonism, counter-screen for OXTR agonists | CHO-V1R cells, Fluo-8 calcium fluorescence, agonist mode; 0% DMSO, 100% 3 nM vasopressin | 0.25% of 320,000 active | P37288 | activation, % at 3 µM;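 active = activation above the mean activation of all tested compounds plus 3 SD, per screening run, cut at about 20% in these data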;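 also: signal is peak over basal fluorescence ratio across a 100 second FLIPR read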
A number is an active result. The list is not random: actives were taken first. Their share in the collection is about 2.7%.

How did Cc1ccc2c(c1)-n1c(nc3ccccc3c1=O)C(Cc1ccc(O)cc1)NC2=O (centres undefined) do in these assays?
CHO parental Ca: inactive; OX1R antag-1: inactive; OXTR potentiator: inactive; OXTR agonist: inactive; OX1R antag-2: inactive; V1R ag counter: inactive

How did O=C1C(c2ccccc2)=[N+]([O-])c2ccccc21 do in these assays?
CHO parental Ca: inactive; OX1R antag-1: inactive; OXTR potentiator: inactive; OXTR agonist: inactive; OX1R antag-2: inactive; V1R ag counter: inactive

Results for Cc1ccc(-c2nc3cccnc3s2)cc1NS(=O)(=O)c1ccc2c(c1)OCCO2 ?
CHO parental Ca: inactive; OX1R antag-1: inactive; OXTR potentiator: inactive; OXTR agonist: inactive; OX1R antag-2: inactive; V1R ag counter: inactive

What do the screens show for `CCOC(=O)CN1C(=O)C(=O)N(Cc2ccccc2F)C1=O`?
CHO parental Ca: inactive; OX1R antag-1: inactive; OXTR potentiator: inactive; OXTR agonist: inactive; OX1R antag-2: inactive; V1R ag counter: inactive

What do the screens show for `CC(C)NC(=O)C(c1ccc(F)cc1)N(Cc1ccco1)C(=O)CCC(=O)Nc1ccccn1` (centres undefined)?
CHO parental Ca: inactive; OX1R antag-1: inactive; OXTR potentiator: inactive; OXTR agonist: inactive; OX1R antag-2: inactive; V1R ag counter: inactive

Results for COc1cc(C(=O)OCC(=O)c2c[nH]c3ccccc23)ccc1OCC(=O)N1CCOCC1 ?
CHO parental Ca: inactive; OX1R antag-1: inactive; OXTR potentiator: inactive; OXTR agonist: inactive; OX1R antag-2: inactive; V1R ag counter: inactive

What do the screens show for `COc1ccc(C(=O)O/N=C(\N)c2ccc(OC)c(OC)c2)c(OC)c1`?
CHO parental Ca: inactive; OX1R antag-1: inactive; OXTR potentiator: inactive; OXTR agonist: inactive; OX1R antag-2: 62.7; V1R ag counter: inactive

Results for Cc1ccc(NC(=O)CS(=O)c2ccccc2N)c(C)c1 (centres undefined) ?
CHO parental Ca: inactive; OX1R antag-1: inactive; OXTR potentiator: inactive; OXTR agonist: inactive; OX1R antag-2: inactive; V1R ag counter: inactive

Results for CCc1nccn1C(=O)c1cnn2c(C(F)F)cc(-c3ccccc3)nc12 ?
CHO parental Ca: inactive; OX1R antag-1: inactive; OXTR potentiator: inactive; OXTR agonist: inactive; OX1R antag-2: 66; V1R ag counter: inactive

How did CC1(C)Oc2cc(N)c([N+](=O)[O-])cc2O1 do in these assays?
CHO parental Ca: inactive; OX1R antag-1: inactive; OXTR potentiator: inactive; OXTR agonist: inactive; OX1R antag-2: inactive; V1R ag counter: inactive

What do the screens show for `COc1ccc(S(=O)(=O)N2CCc3ccccc32)cc1C(=O)Nc1ccc(C(N)=O)cc1`?
CHO parental Ca: inactive; OX1R antag-1: inactive; OXTR potentiator: inactive; OXTR agonist: inactive; OX1R antag-2: inactive; V1R ag counter: inactive

How did COc1ccc(C)cc1NC(=O)C(=O)NNC(=O)COc1ccc(Cl)cc1 do in these assays?
CHO parental Ca: 35; OX1R antag-1: inactive; OXTR potentiator: inactive; OXTR agonist: inactive; OX1R antag-2: inactive; V1R ag counter: inactive

What do the screens show for `Cc1ccc(NC(=O)COC(=O)Cn2cnc3ccccc32)c([N+](=O)[O-])c1`?
CHO parental Ca: 38; OX1R antag-1: inactive; OXTR potentiator: inactive; OXTR agonist: inactive; OX1R antag-2: 74; V1R ag counter: inactive

Results for COc1ccc(S(=O)(=O)Nc2ccc3c(c2)C(=O)N([C@H](C)CO)C[C@H](C)[C@@H](CN(C)S(C)(=O)=O)O3)cc1 ?
CHO parental Ca: inactive; OX1R antag-1: inactive; OXTR potentiator: inactive; OXTR agonist: inactive; OX1R antag-2: inactive; V1R ag counter: inactive

Results for Cc1ccc(-c2nnc(Nc3ccccc3)c3ccccc23)cc1S(=O)(=O)NCC1CCCO1 (centres undefined) ?
CHO parental Ca: 29; OX1R antag-1: 66; OXTR potentiator: inactive; OXTR agonist: inactive; OX1R antag-2: inactive; V1R ag counter: inactive

How did O=C(CN1C(=O)CSc2ccc(S(=O)(=O)N3CCOCC3)cc21)NCc1ccc(Cl)cc1 do in these assays?
CHO parental Ca: inactive; OX1R antag-1: inactive; OXTR potentiator: inactive; OXTR agonist: inactive; OX1R antag-2: 48; V1R ag counter: inactive

How did COc1ccc(-c2sc3cc(OC)c(OC)cc3c2-c2ccc(O)cc2)cc1 do in these assays?
CHO parental Ca: inactive; OX1R antag-1: inactive; OXTR potentiator: inactive; OXTR agonist: inactive; OX1R antag-2: 38; V1R ag counter: inactive

How did C/C(=N/OC(=O)c1ccc(C(F)(F)F)cc1)c1oc(C)nc1C do in these assays?
CHO parental Ca: inactive; OX1R antag-1: inactive; OXTR potentiator: inactive; OXTR agonist: inactive; OX1R antag-2: inactive; V1R ag counter: inactive

What do the screens show for `COc1cccc(/C=C2\CC(C)Cc3c2nc2ccccc2c3C(=O)O)c1OC` (centres undefined)?
CHO parental Ca: inactive; OX1R antag-1: inactive; OXTR potentiator: inactive; OXTR agonist: inactive; OX1R antag-2: 75.4; V1R ag counter: inactive

How did S=C(Nc1ccc(Cl)c(Cl)c1)NC1CCN(Cc2ccccc2)CC1 do in these assays?
CHO parental Ca: 93; OX1R antag-1: 96; OXTR potentiator: inactive; OXTR agonist: 42; OX1R antag-2: inactive; V1R ag counter: 39

How did CC1(C)CC(=O)C(N=Nc2ccc(OC(F)F)cc2)=C(O)C1 do in these assays?
CHO parental Ca: inactive; OX1R antag-1: inactive; OXTR potentiator: inactive; OXTR agonist: inactive; OX1R antag-2: 56; V1R ag counter: inactive

What do the screens show for `COc1ccc(-c2cc(=O)oc3c(C)c(OC(C)C(=O)Nc4ccc(CN5CCOCC5)cc4)ccc23)cc1` (centres undefined)?
CHO parental Ca: inactive; OX1R antag-1: inactive; OXTR potentiator: inactive; OXTR agonist: inactive; OX1R antag-2: inactive; V1R ag counter: inactive

How did C#CCn1c(=NC(=O)c2cccs2)sc2cccc(OC)c21 do in these assays?
CHO parental Ca: inactive; OX1R antag-1: inactive; OXTR potentiator: inactive; OXTR agonist: inactive; OX1R antag-2: 66; V1R ag counter: inactive

What do the screens show for `Cc1c(N2C(=O)c3cccc4cccc(c34)C2=O)cnn1C`?
CHO parental Ca: inactive; OX1R antag-1: inactive; OXTR potentiator: inactive; OXTR agonist: inactive; OX1R antag-2: 51; V1R ag counter: inactive

What do the screens show for `CC(=O)Nc1ccc(NC(=O)C(C)OC(=O)CCCOc2ccc(Cl)cc2C)cc1` (centres undefined)?
CHO parental Ca: inactive; OX1R antag-1: inactive; OXTR potentiator: inactive; OXTR agonist: inactive; OX1R antag-2: 53.0; V1R ag counter: inactive

What do the screens show for `O=C(NC1CCCC1)c1sc(=S)n2c1[nH]c(=O)c1ccccc12`?
CHO parental Ca: inactive; OX1R antag-1: inactive; OXTR potentiator: inactive; OXTR agonist: inactive; OX1R antag-2: inactive; V1R ag counter: inactive

Results for O=C(C(=O)N1CCCC1)c1c[nH]c2ccccc12 ?
CHO parental Ca: inactive; OX1R antag-1: inactive; OXTR potentiator: inactive; OXTR agonist: inactive; OX1R antag-2: inactive; V1R ag counter: inactive

What do the screens show for `CCC(CC)N=C1NS(=O)(=O)c2cc([N+](=O)[O-])ccc21`?
CHO parental Ca: inactive; OX1R antag-1: inactive; OXTR potentiator: inactive; OXTR agonist: inactive; OX1R antag-2: 54.8; V1R ag counter: inactive
